Results taken from ChEMBL document CHEMBL1208782, “Synthesis and pharmacological validation of a novel series of non-steroidal FXR agonists” (Bioorg Med Chem Lett, 2010).
Activity calls are given as the source filed them. The calls are words filed in the database; no cut-off is given here.

Experiments:
[1] = Plasma concentration in db/db mouse at 25 mg/kg bid after 24 hrs by LC/MS-MS analysis; format: ADME, organism-based; parameters: dose 25 mg/kg; settings: read-out: Drug uptake
Procedure, shortened: (§1)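 db/db mice were dosed twice daily for 12 days. Plasma and liver concentrations were determined 4 h and 24 h after the last administration.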

Mus musculus [2] = experiment: Reduction in total plasma cholesterol level in db/db mouse at 1-25 mg/kg bid after 12 days; format: functional, organism-based
Procedure, shortened: (§2)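 C57BL/KSK-mLep^db/mLep^db mice were dosed orally at 1, 5 and 25 mg/kg b.i.d. for 12 days. Total plasma triglycerides and total plasma cholesterol were measured, with cholesterol reported as mg/dl. Significance was given at p<0.05, <0.01 and <0.001 levels.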

[3] = Drug level in db/db mouse liver at 25 mg/kg bid after 24 hrs by LC/MS-MS analysis; format: ADME, organism-based; parameters: dose 25 mg/kg; settings: read-out: Drug uptake
Procedure, shortened: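 C57BL/KSK-mLep^db/mLep^db (db/db) mice dosed orally b.i.d. for 12 days at 1, 5 or 25 mg/kg. Liver concentrations of parent compound measured 24 h after the last administration.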

[4] = Drug level in db/db mouse liver at 25 mg/kg bid after 4 hrs by LC/MS-MS analysis; format: ADME, organism-based; parameters: dose 25 mg/kg; settings: read-out: Drug uptake; procedure, shortened: as §1
[5] = Plasma concentration in db/db mouse at 25 mg/kg bid after 4 hrs by LC/MS-MS analysis; format: ADME, organism-based; parameters: dose 25 mg/kg; settings: read-out: Drug uptake; procedure, shortened: as §1
Mus musculus [6] = experiment: Reduction in total plasma triglyceride level in db/db mouse at 1-25 mg/kg bid after 12 days; format: functional, organism-based; procedure, shortened: as §2
[7] = Plasma concentration in db/db mouse at 5 mg/kg, po after 10 mins; format: ADME, organism-based; parameters: dose 5 mg/kg, route oral; settings: read-out: Drug uptake
Procedure, shortened: (§3)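 Single dose to mice, 5 mg/kg po or 1 mg/kg iv. Plasma was sampled at 5, 10, 30, 90 and 240 min. Only parent compound was measured, in ng/mL.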

[8] = biological target: T1, Bile acid receptor (Homo sapiens) (UniProt Q96RI1); experiment: Agonist activity at human GST-fused FXR LBD assessed as cofactor peptide interaction with receptor ligand binding domain by FRET assay relative to GW-4064
T1 sequence (whole entry): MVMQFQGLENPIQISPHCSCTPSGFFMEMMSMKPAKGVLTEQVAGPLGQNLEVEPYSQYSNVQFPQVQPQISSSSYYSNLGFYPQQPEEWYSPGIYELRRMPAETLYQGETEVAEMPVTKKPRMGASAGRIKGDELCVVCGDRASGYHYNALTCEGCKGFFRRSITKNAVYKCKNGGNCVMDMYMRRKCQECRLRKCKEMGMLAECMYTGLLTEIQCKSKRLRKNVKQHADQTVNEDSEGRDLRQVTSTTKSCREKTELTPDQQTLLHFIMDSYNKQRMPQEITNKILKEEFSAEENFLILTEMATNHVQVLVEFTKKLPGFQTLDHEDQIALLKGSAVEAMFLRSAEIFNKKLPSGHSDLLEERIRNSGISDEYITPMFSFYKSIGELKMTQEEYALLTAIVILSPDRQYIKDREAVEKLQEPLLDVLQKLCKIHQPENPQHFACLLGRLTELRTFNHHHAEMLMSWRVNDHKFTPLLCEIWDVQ

Liver [9] = experiment: Drug level in db/db mouse liver measured metabolites as glucuronide at 5 mg/kg, po after 240 mins; format: ADME, organism-based; parameters: dose 5 mg/kg, route oral; settings: in vivo, 4 h
Procedure, shortened: (§4)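 Mice got a single dose, 5 mg/kg po or 1 mg/kg iv. Liver and bile were sampled 240 min after dosing. Parent carboxylic acid, its acyl-glucuronide and its taurine amide were quantified separately, in ng/mL. Glucuronide identity was confirmed by glucuronidase digestion of bile or bile extracts, which regenerated the parent.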

[10] = Plasma concentration in db/db mouse at 5 mg/kg, po after 30 mins; format: ADME, organism-based; parameters: dose 5 mg/kg, route oral; settings: read-out: Drug uptake; procedure, shortened: as §3
Liver [11] = experiment: Drug level in db/db mouse liver measured metabolites as glucuronide at 1 mg/kg, iv after 240 mins; format: ADME, organism-based; parameters: dose 1 mg/kg, route intravenous; settings: in vivo, 4 h; procedure, shortened: as §4
Bile acid receptor [12] = biological target: T2, Bile acid receptor (Homo sapiens, UniProt Q96RI1); experiment: Agonist activity at human GST-fused FXR LBD assessed as cofactor peptide interaction with receptor ligand binding domain by FRET assay
T2 sequence (Q96RI1 whole entry): T1 sequence (whole entry)

[13] = biological target: T1, Bile acid receptor (Homo sapiens); experiment: Agonist activity at human full length FXR transfected in HEK293 cells coexpressing pTRexDest/pGL2promotor assessed as luciferase activity by direct reporter cellular assay relative to GW-4064; format: functional, cell-based
[14] = Clearance in db/db mouse at 1 mg/kg, iv; format: ADME, organism-based; parameters: dose 1 mg/kg, route intravenous; settings: in vivo
Procedure, shortened: (§5)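 Mice received a single dose of 5 mg/kg po or 1 mg/kg iv. Plasma was sampled at 5, 10, 30, 90 and 240 min and the parent compound alone was measured (ng/mL). Clearance (mL/h/kg), Vd (mL/kg) and oral bioavailability were derived from these plasma profiles.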

Liver [15] = experiment: Drug level in db/db mouse liver measured metabolites as carboxylic acid at 5 mg/kg, po after 240 mins; format: ADME, organism-based; parameters: dose 5 mg/kg, route oral; settings: in vivo, 4 h; procedure, shortened: as §4
[16] = Drug level in db/db mouse bile measured metabolites as glucuronide at 5 mg/kg, po after 240 mins; format: ADME, organism-based; parameters: dose 5 mg/kg, route oral; settings: in vivo, 4 h
[17] = Drug level in db/db mouse bile measured metabolites as taurine amide at 5 mg/kg, po after 240 mins; format: ADME, organism-based; parameters: dose 5 mg/kg, route oral; settings: in vivo, 4 h; procedure, shortened: as §4
[18] = Drug level in db/db mouse bile measured metabolites as carboxylic acid at 5 mg/kg, po after 240 mins; format: ADME, organism-based; parameters: dose 5 mg/kg, route oral; settings: in vivo, 4 h
Liver [19] = experiment: Drug level in db/db mouse liver measured metabolites as taurine amide at 5 mg/kg, po after 240 mins; format: ADME, organism-based; parameters: dose 5 mg/kg, route oral; settings: in vivo, 4 h; procedure, shortened: as §4
Liver [20] = experiment: Drug level in db/db mouse liver measured metabolites as taurine amide at 1 mg/kg, iv after 240 mins; format: ADME, organism-based; parameters: dose 1 mg/kg, route intravenous; settings: in vivo, 4 h; procedure, shortened: as §4
[21] = Plasma concentration in db/db mouse at 1 mg/kg, iv after 30 mins; format: ADME, organism-based; parameters: dose 1 mg/kg, route intravenous; settings: read-out: Drug uptake; procedure, shortened: as §3
[22] = Plasma concentration in db/db mouse at 1 mg/kg, iv after 90 mins; format: ADME, organism-based; parameters: dose 1 mg/kg, route intravenous; settings: read-out: Drug uptake; procedure, shortened: as §3
Bile acid receptor [23] = biological target: T2, Bile acid receptor; experiment: Agonist activity at human full length FXR transfected in HEK293 cells coexpressing pTRexDest/pGL2promotor assessed as luciferase activity by direct reporter cellular assay; format: functional, cell-based; settings: read-out: EC50
[24] = Plasma concentration in db/db mouse at 5 mg/kg, po after 90 mins; format: ADME, organism-based; parameters: dose 5 mg/kg, route oral; settings: read-out: Drug uptake; procedure, shortened: as §3
[25] = Drug level in db/db mouse bile measured metabolites as taurine amide at 1 mg/kg, iv after 240 mins; format: ADME, organism-based; parameters: dose 1 mg/kg, route intravenous; settings: in vivo, 4 h; procedure, shortened: as §4
[26] = Drug level in db/db mouse bile measured metabolites as carboxylic acid at 1 mg/kg, iv after 240 mins; format: ADME, organism-based; parameters: dose 1 mg/kg, route intravenous; settings: in vivo, 4 h
[27] = Plasma concentration in db/db mouse at 1 mg/kg, iv after 10 mins; format: ADME, organism-based; parameters: dose 1 mg/kg, route intravenous; settings: read-out: Drug uptake; procedure, shortened: as §3
[28] = Oral bioavailability in db/db mouse at 5 mg/kg, po; format: ADME, organism-based; settings: in vivo
Procedure, shortened: (§6)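 Derived from the single-dose mouse plasma time courses of parent compound, 5-240 min. Dosing was 5 mg/kg po or 1 mg/kg iv. Volume of distribution is in mL/kg, clearance in mL/h/kg, and oral bioavailability in %.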

[29] = Drug level in db/db mouse bile measured metabolites as glucuronide at 1 mg/kg, iv after 240 mins; format: ADME, organism-based; parameters: dose 1 mg/kg, route intravenous; settings: in vivo, 4 h
Bile acid receptor [30] = biological target: T2, Bile acid receptor; experiment: Agonist activity at human […] FXR LBD expressed in HEK293 cells coexpressing GAL4-DNA bindig domain and pFRluc by mammalian one-hybrid assay; format: functional, cell-based; settings: read-out: EC50
[31] = Plasma concentration in db/db mouse at 5 mg/kg, po after 5 mins; format: ADME, organism-based; parameters: dose 5 mg/kg, route oral; settings: read-out: Drug uptake; procedure, shortened: as §3
Liver [32] = experiment: Drug level in db/db mouse liver measured metabolites as carboxylic acid at 1 mg/kg, iv after 240 mins; format: ADME, organism-based; parameters: dose 1 mg/kg, route intravenous; settings: in vivo, 4 h; procedure, shortened: as §4
[33] = Clearance in db/db mouse at 5 mg/kg, po; format: ADME, organism-based; parameters: dose 5 mg/kg, route oral; settings: in vivo; procedure, shortened: as §5
[34] = biological target: T1, Bile acid receptor (Homo sapiens); experiment: Agonist activity at human […] FXR LBD expressed in HEK293 cells coexpressing GAL4-DNA bindig domain and pFRluc by mammalian one-hybrid assay relative to GW-4064; format: functional, cell-based
Mus musculus [35] = experiment: Volume of distribution in db/db mouse at 1 mg/kg, iv; format: ADME, organism-based; parameters: dose 1 mg/kg, route intravenous; settings: in vivo; procedure, shortened: as §6
[36] = Plasma concentration in db/db mouse at 1 mg/kg, iv after 240 mins; format: ADME, organism-based; parameters: dose 1 mg/kg, route intravenous; settings: read-out: Drug uptake; procedure, shortened: as §3
[37] = Plasma concentration in db/db mouse at 1 mg/kg, iv after 5 mins; format: ADME, organism-based; parameters: dose 1 mg/kg, route intravenous; settings: read-out: Drug uptake; procedure, shortened: as §3

Compound: CC[C@H]1[C@@H](O)[C@@H]2[C@H](CC[C@]3(C)[C@@H]([C@H](C)CCC(=O)O)CC[C@@H]23)[C@@]2(C)CC[C@@H](O)C[C@@H]12 [OBETICHOLIC ACID]
- concentration at 24 h [1]: 3.24 µM
- Activity (Mus musculus [2]): Active
- concentration at 24 h [3]: 16.6 µM
- concentration at 4 h [4]: 13.9 µM
- concentration at 4 h [5]: 2.12 µM
- Activity (Mus musculus [6]): Active

Compound: CN(Cc1ccc(C(=O)NCCS(=O)(=O)O)cc1)c1ccc(OCc2c(-c3c(Cl)cccc3Cl)noc2C2CC2)nc1C(F)(F)F
- concentration at 10 min [7]: 3 ng/mL
- Efficacy [8]: 105%
- Drug uptake (Liver [9]): 30 ng/mL
- concentration at 0.5 h [10]: 6 ng/mL
- Drug uptake (Liver [11]): 7 ng/mL
- EC50 (Bile acid receptor [12]): 0.014 µM
- Efficacy [13]: 49%
- clearance [14]: 190 mL/min/kg
- Drug uptake (Liver [15]): 6 ng/mL
- Drug uptake [16]: 1055 ng/mL
- Drug uptake [17]: 32442 ng/mL
- Drug uptake [18]: 32 ng/mL
- Drug uptake (Liver [19]): 262 ng/mL
- Drug uptake (Liver [20]): 350 ng/mL
- concentration at 0.5 h [21]: 3 ng/mL
- concentration at 1.5 h [22]: 19 ng/mL
- EC50 (Bile acid receptor [23]): 0.925 µM
- concentration at 1.5 h [24]: 12 ng/mL
- Drug uptake [25]: 24151 ng/mL
- Drug uptake [26]: 12 ng/mL
- concentration at 10 min [27]: 59 ng/mL
- bioavailability [28]: 5.8%
- Drug uptake [29]: 169 ng/mL
- EC50 (Bile acid receptor [30]): 1.42 µM
- concentration at 5 min [31]: 1 ng/mL
- Drug uptake (Liver [32]): 8 ng/mL
- CL/F [33]: 3280 mL/min/kg
- Efficacy [34]: 57%
- Vd (Mus musculus [35]): 31.7 L/kg
- concentration at 4 h [36]: 8 ng/mL
- concentration at 5 min [37]: 72 ng/mL
